Series [1] in a line: Drug metabolism in human L02 cells assessed as NO release by measuring nitrite formation at 100 uM after 1 hr by Griess assay. It is filed as ADME, cell-based. Particulars: l02, 1 h. The essentials: (§1)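 HepG-2 or L-02 cells were exposed to 100 µM of each compound for 60 min and then harvested. Lysates were mixed with Griess reagent for 10 min at 37 °C and absorbance was read at 550 nm. NO release is expressed as nitrite, reported as mean ± SD of three independent experiments.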
A general note: Nitrite, measured by Griess reagent, commonly stands in for NO production.

For series [2], the system named is PC-3. Kind of series: Antiproliferative activity against human PC3 cells after 72 hrs by MTT assay. It is filed as functional, cell-based. The conditions noted are these: PC-3, 72 h. In outline:
(§2)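 MTT assay. Cells were seeded and grown 24 h at 37 °C in 5% CO2, then exposed to compound or left untreated for 72 h. MTT (5 mg/mL stock) was added for 4 h and the formazan dissolved in DMSO. OD was read at 570 nm. IC50 is the concentration giving 50% growth inhibition, reported as mean ± SD of three independent experiments. Vehicle reference was 0.1% DMSO.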
For orientation: Formazan colour is commonly taken as a measure of viable cells.

Series [3] is described as follows: Selectivity index, ratio of IC50 for human L02 cells to IC50 for human HepG2 cells. Type of series: toxicity. The conditions noted are these: L02 cells and HepG2 cells, read-out: Ratio IC50. The essentials:
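MTT assay: cells grown 24 h at 37 °C, 5% CO2, then exposed 72 h; MTT (5 mg/mL) added for 4 h, formazan dissolved in DMSO, OD read at 570 nm. Vehicle 0.1% DMSO. Three independent experiments.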

Series [4] is described as follows: Drug metabolism in human HepG2 cells assessed as NO release by measuring nitrite formation at 100 uM after 1 hr by Griess assay. Type of series: ADME, cell-based. Particulars: hepg2, 1 h. The essentials:
as §1

Series [5] concerns HT-29. Put plainly: Antiproliferative activity against human HT-29 cells after 72 hrs by MTT assay. It is filed as functional, cell-based. The conditions noted are these: HT-29, 72 h. In outline:
as §2

For series [6], the system named is L02. Kind of series: Cytotoxicity against human L02 cells assessed as reduction in cell viability after 72 hrs by MTT assay. It is filed as cell-based. Particulars: L02, 72 h. In outline: as §2
Series [7] relates to HepG2. Put plainly: Antiproliferative activity against human HepG2 cells after 72 hrs by MTT assay. It is filed as functional, cell-based. Particulars: HepG2, 72 h. In outline:
as §2

Structures are written as SMILES.

`C[C@H]1CCC/C=C/[C@@H]2C[C@H](OC(=O)CCCC(=O)OCCCOc3no[n+]([O-])c3S(=O)(=O)c3ccccc3)C[C@H]2[C@H](OC(=O)CCCC(=O)OCCCOc2no[n+]([O-])c2S(=O)(=O)c2ccccc2)/C=C/C(=O)O1`: the Drug metabolism in series [1] was determined as 23.4 µM; in series [4], 92.3 µM. The IC50 (usually the concentration at which inhibition is half-maximal) in series [2] turned out to be 83 nM; in series [5] it was 620 nM; in series [6] it was 5100 nM; in series [7], 380 nM. For the same compound, the selectivity ratio in series [3] is 13.

Source of the values: ChEMBL document CHEMBL4138082 (Eur J Med Chem, 2017).
